Activity calls are given as the source filed them. No cut-off for these calls is given here.
Columns and labels:
[1] = Tmax in C57BL/6J mouse at 100 mg/kg/day, ig by HPLC-MS/MS analysis; format: ADME, organism-based; conditions: in vivo, po
Method in brief: (§1)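 Male C57BL/6J mice (6–8 weeks, ~20 g), fasted 12 h, given a single intragastric dose of 25, 50 or 100 mg/kg in 10% DMSO/30% PEG/0.9% NaCl. Retro-orbital blood at 5 min to 8 h; plasma protein-precipitated with methanol plus internal standard, assayed by LC-MS/MS; noncompartmental analysis. Mean ± SD, n = 6.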

[2] = molecular target: T1, Phosphatidylcholine:ceramide cholinephosphotransferase 2 (Homo sapiens) (UniProt Q8NHU3); experiment: (§2) Inhibition of purified SMS2 (unknown origin) using C6-NBD-Ceramide and DMPC as substrates preincubated for 5 mins followed by substrate addition and measured after 30 mins by TLC or HPLC method
T1 sequence (whole entry): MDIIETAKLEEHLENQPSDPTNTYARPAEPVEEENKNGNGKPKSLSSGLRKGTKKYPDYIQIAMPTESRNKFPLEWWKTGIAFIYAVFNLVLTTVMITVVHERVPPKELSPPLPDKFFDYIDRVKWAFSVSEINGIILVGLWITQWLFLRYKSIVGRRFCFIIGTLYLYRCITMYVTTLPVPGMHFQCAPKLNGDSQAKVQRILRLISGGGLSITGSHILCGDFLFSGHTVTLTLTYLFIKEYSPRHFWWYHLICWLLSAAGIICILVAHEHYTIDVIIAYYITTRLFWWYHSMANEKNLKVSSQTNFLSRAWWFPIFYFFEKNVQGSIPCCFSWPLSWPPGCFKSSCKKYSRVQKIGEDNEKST
Method in brief: (§3)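 Purified SMS1 or SMS2 in DDM detergent buffer; inhibitor in DMSO pre-incubated 5 min at room temperature, then C6-NBD-ceramide and DMPC added, 30 min at 37 °C; ethanol quench, TLC or HPLC read-out. Activity expressed as percent of no-inhibitor vehicle; IC50 from ten (SMS1) or eight (SMS2) concentrations, mean ± SD, n = 3.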

[3] = molecular target: T2, Phosphatidylcholine:ceramide cholinephosphotransferase 2 (Homo sapiens, UniProt Q8NHU3); experiment: as §2; method in brief: as §3
T2 sequence (Q8NHU3 whole entry): T1 sequence (whole entry)

Mus musculus [4] = experiment: Anti-atherosclerotic activity in apoE knockout mouse fed with western-type diet assessed as reduction in lymphocyte count at 12.5 mg/kg/day, ig for 7 weeks by flow cytometric analysis relative to control; format: functional; set-up: scale not given: the % may be the effect or the level left
Method in brief: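 ApoE KO mice started at 8 weeks old on Western-type diet for 6 weeks. Then dosed by gavage daily with vehicle, 12.5 or 40 mg/kg for 7 weeks with the diet continued, 10 mice per group. Blood single-cell suspensions stained with antibodies in PBS and analysed by flow cytometry. Mean ± SD, n = 5.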

[5] = molecular target: T2, Phosphatidylcholine:ceramide cholinephosphotransferase 2; experiment: Inhibition of SMS2 (unknown origin) over-expressed in H5 insect cell lysate using C6-NBD-Ceramide and DMPC as substrates preincubated for 30 mins followed by substrate addition and measured after 2 hrs by TLC or HPLC method; format: subcellular
Mus musculus [6] = experiment: Anti-atherosclerotic activity in apoE knockout mouse fed with western-type diet assessed as reduction in lesions in whole aorta at 40 mg/kg/day, ig for 7 weeks by oil-red O staining-based assay relative to control; format: functional; set-up: scale not given: the % may be the effect or the level left
Method in brief: (§4)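 ApoE KO mice fed Western-type diet, then given 12.5 or 40 mg/kg/day by gavage in 30% PEG-400/10% DMSO/0.9% NaCl for 7 weeks. Aortic root: H&E-stained 4 µm sections, mean lesion area from 6 sections per animal. Whole aorta: en face Oil Red O staining, percentage of area stained. Compared with vehicle, n = 10.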

Mus musculus [7] = experiment: Anti-atherosclerotic activity in apoE knockout mouse fed with western-type diet assessed as reduction in lesions in proximal aorta at 40 mg/kg/day, ig for 7 weeks by hematoxylin and eosin staining-based assay relative to control; format: functional; set-up: scale not given: the % may be the effect or the level left; method in brief: as §4
[8] = Dose normalized AUC (0 to 8 hrs) in C57BL/6J mouse at 50 mg/kg/day, ig by HPLC-MS/MS analysis; format: ADME, organism-based; conditions: in vivo, po
Method in brief: (§5)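 Male C57BL/6J mice, six to eight weeks old, about 20 g, fasted 12 h with free water. Given a single intragastric dose of 25, 50 or 100 mg/kg in 10% DMSO/30% PEG-100/0.9% NaCl. Blood taken retro-orbitally at 5 min to 8 h. Plasma protein-precipitated with methanol plus internal standard, then HPLC-MS/MS on a C18 column. Noncompartmental analysis, n = 6.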

[9] = Half life in C57BL/6J mouse at 50 mg/kg/day, ig by HPLC-MS/MS analysis; format: ADME, organism-based; conditions: in vivo, po; method in brief: as §5
[10] = molecular target: T3, Phosphatidylcholine:ceramide cholinephosphotransferase 2 (Mus musculus) (UniProt Q9D4B1); experiment: Inhibition of SMS2 in C57BL/6J mouse bone marrow derived macrophages assessed as increase in [3H]-cholesterol efflux after 17 hrs by liquid scintillation analysis
T3 sequence (whole entry): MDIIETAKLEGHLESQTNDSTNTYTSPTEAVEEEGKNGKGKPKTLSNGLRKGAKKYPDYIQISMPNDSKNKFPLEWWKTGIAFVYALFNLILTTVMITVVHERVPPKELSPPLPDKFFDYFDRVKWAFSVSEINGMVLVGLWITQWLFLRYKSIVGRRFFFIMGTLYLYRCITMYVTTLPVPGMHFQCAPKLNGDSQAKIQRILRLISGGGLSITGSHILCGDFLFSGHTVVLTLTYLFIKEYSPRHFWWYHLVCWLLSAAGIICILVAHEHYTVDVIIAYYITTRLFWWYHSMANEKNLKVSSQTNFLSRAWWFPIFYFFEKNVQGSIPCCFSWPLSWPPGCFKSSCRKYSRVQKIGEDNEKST
Method in brief: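 Bone marrow macrophages treated with inhibitor at various concentrations for 17 h, labeled with [³H]-cholesterol on acetylated LDL, equilibrated 1 h in DMEM/0.2% BSA, then given 50 µg/ml HDL; medium taken at 8 h. Efflux = medium radioactivity as percent of medium plus cell-lysate total, by scintillation counting.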

[11] = MRT (0 to infinity) in C57BL/6J mouse at 100 mg/kg/day, ig by HPLC-MS/MS analysis; format: ADME, organism-based; conditions: in vivo, po; method in brief: as §1
BMDM = experiment: Inhibition of LPS-induced MCP1 production in C57BL/6J mouse bone marrow derived macrophages at 6.25 to 50 uM preincubated for 17 hrs followed by LPS-stimulation and measured after 6 hrs by ELISA; format: functional, cell-based
Method in brief: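 Mouse bone marrow-derived macrophages exposed to a range of inhibitor concentrations for 17 h, then LPS 50 ng/ml for 6 h; IL-6 and MCP-1 in culture medium quantified by ELISA. Mean ± SD, n = 7.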

[12] = Apparent volume of distribution during terminal phase in C57BL/6J mouse at 100 mg/kg/day, ig by HPLC-MS/MS analysis; format: ADME, organism-based; conditions: in vivo, po, read-out: Vz/F; method in brief: as §5
[13] = AUC (0 to infinity) in C57BL/6J mouse at 100 mg/kg/day, ig by HPLC-MS/MS analysis; format: ADME, organism-based; set-up: dose 100 mg/kg/day, route intragastric, time infinity; conditions: in vivo, po; method in brief: as §5
[14] = MRT (0 to 8 hrs) in C57BL/6J mouse at 50 mg/kg/day, ig by HPLC-MS/MS analysis; format: ADME, organism-based; conditions: in vivo, po; method in brief: as §1

## CCc1ccccc1COc1ccccc1C(=O)Nc1cccnc1
[1]
  Tmax: 6 min
[2]
  inhibition: Dose-dependent effect
[3]
  IC50: 91 nM
Mus musculus [4]
  Activity: 21%
[5]
  IC50: 880 nM
Mus musculus [6]
  Activity: 41%
Mus musculus [7]
  Activity: 50%
[8]
  AUC/dose: 0.12 µg·h/mL
[9]
  half-life: 1.83 h
[10]
  inhibition: Dose-dependent effect
[11]
  MRT inf: 2.57 h
BMDM
  inhibition: Active
[12]
  Vd/F: 28.8 L
[13]
  AUC(0-inf): 14500 ng·h/mL
[14]
  MRT: 1.66 h
